Active and inactive are the calls of the source. No cut-off for these calls is given here.

Series [1] has as its system BV-2. The experiment in a line: Inhibition of NO production in LPS-activated mouse BV2 cells at 10 uM after 24 hrs by Griess method relative to control. As to conditions: for inhibition at 10 µM: BV-2, 24 h. In kind it is functional. The method, boiled down: (§1)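 Murine BV-2 microglia stimulated with LPS 100 ng/mL with or without sample for 24 h; nitrite in culture medium measured by Griess reaction. Percent inhibition relative to LPS control at 10 μM, n = 3; IC50 also derived.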
Background: Nitrite, measured by Griess reagent, commonly stands in for NO production.

Series [2] relates to BV-2. The experiment in a line: Inhibition of NO production in LPS-activated mouse BV2 cells after 24 hrs by Griess method. In kind it is functional, cell-based. As to conditions: BV-2, 24 h. The method, boiled down:
as §1

Series [3] has as its system BV-2. The experiment in a line: Inhibition of iNOS expression in LPS-activated mouse BV2 cells at 1-10 uM after 6 hrs by Western blot. It counts as functional, cell-based. The method, boiled down:
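BV-2 cells treated 6 h with compound (1–10 μM) during LPS (100 ng/mL) activation; protein assessed by blotting with anti-tubulin as loading control; representative of three independent experiments.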

Series [4] can be described thus: Cytotoxicity against mouse BV2 cells assessed as cell viability at 10 uM by MTT assay. In kind it is cell-based. Conditions: bv-2, 10 µM. The method, boiled down: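 BV-2 microglia viability determined by MTT assay alongside the LPS (100 ng/mL) nitrite experiment.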

Turning to `Cn1cc(-c2ccc(O)cc2)c(=O)c2c(O)cc(O)cc21`, testing at 10 µM in series [1] gave an inhibition of 39.3%. In addition, the IC50 in series [2] was 13.3 µM.
For `COc1ccc(-c2cn(C)c3ccccc3c2=O)cc1`, in that order: 31.9% and 18.8 µM.
On to `CCn1cc(-c2ccc(OC)cc2)c(=O)c2ccccc21`, for which, in series [1], the inhibition at 10 µM came to 14.9%. In series [2], this molecule came in with an IC50 of 25.8 µM.
The matching figures for `Cn1cc(-c2ccc(O)cc2)c(=O)c2ccccc21`: 47.4% and 9.91 µM.
With `CCn1cc(-c2ccc(O)cc2)c(=O)c2c(O)cc(O)cc21` [AZAISOFLAVONE], the inhibition at 10 µM in series [1] stood at 58.1%. It took 7.83 µM to reach half-maximal inhibition in series [2] (IC50). In addition, the Activity entry in series [3] was “Dose-dependent effect”.
`COc1ccc(-c2c[nH]c3cc(OC)ccc3c2=O)cc1`: the result in series [1] was inactive. The Activity result in series [4] is on record as “Toxic”.
Molecule `CCn1cc(-c2ccc(O)cc2)c(=O)c2ccccc21` had an inhibition at 10 µM in series [1] of 27%. The molecule further displayed an IC50 in series [2] of 18.5 µM.
For `O=c1c(-c2ccc(O)cc2)c[nH]c2ccccc12`, in that order: 29.5% and 15.6 µM.
Consider `COc1ccc(-c2c[nH]c3ccccc3c2=O)cc1`, for which the outcome in series [1] was inactive. In addition, the Activity entry in series [4] is recorded as “Toxic”.
Consider `COc1ccc(-c2c[nH]c3cc(OC)cc(OC)c3c2=O)cc1`, for which the inhibition at 10 µM in series [1] is 23.2%. In series [2], this molecule showed an IC50 of 20.5 µM.
Regarding `CCn1cc(-c2ccc(OC)cc2)c(=O)c2c(OC)cc(OC)cc21`, in series [1], the inhibition at 10 µM was found to be 27.3%. Besides, the IC50 in series [2] worked out at 17.6 µM.
As for `O=c1c(-c2ccc(O)cc2)c[nH]c2cc(O)cc(O)c12`, the inhibition at 10 µM in series [1] was 45%. In series [2], half-maximal inhibition (IC50) required 10.9 µM.

Broadly, the inhibition is the change of the read-out against control, counted positive when it falls. A higher inhibition goes with strong suppression. One may read the IC50 as the concentration that inhibits the measured activity by half. Lower therefore signals higher potency.
